# Compounds with a hit are over-represented: about 3.5% of the library has one in this group of screens.
# MrgX1 agonist = agonists of human MrgX1 receptor, primary screen, HEK293 cells, Fluo-4 calcium flux | Mas-related G-protein coupled receptor member X1 (Homo sapiens), Q96LB2 | Fluo-4 calcium fluorescence, agonist mode; active compounds read high | B-score at 10 µM | 310,000 tested, 0.44% active | AID 588627, 2011;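 active means calcium response B-score plate-corrected fluorescence ratio at least 3 library SD, with starting fluorescence B-score inside 5 SD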
# Target sequence (Q96LB2 whole entry, looked up): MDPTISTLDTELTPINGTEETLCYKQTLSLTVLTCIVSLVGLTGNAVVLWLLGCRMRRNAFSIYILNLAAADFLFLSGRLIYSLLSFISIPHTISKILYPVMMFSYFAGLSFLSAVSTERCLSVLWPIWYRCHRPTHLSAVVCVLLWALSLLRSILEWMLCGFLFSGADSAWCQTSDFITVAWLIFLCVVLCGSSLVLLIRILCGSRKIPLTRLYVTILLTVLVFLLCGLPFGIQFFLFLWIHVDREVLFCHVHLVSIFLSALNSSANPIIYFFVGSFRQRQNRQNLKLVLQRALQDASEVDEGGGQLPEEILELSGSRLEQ
#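 Test system: HEK293 cells stably expressing human MrgX1 receptor; Input: fifteen thousand cells per well; Dosing: compound delivered in addition one of three; Schedule: overnight seeding, then 1 h dark dye loading; Technique: Fluo-4 NW calcium fluorescence; Measure: B-scored fluorescence response ratio; Controls: positive and negative controls per plate.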
# MrgX1 antagonist = antagonists of human MrgX1 receptor, primary screen, HEK293 cells, Fluo-4 calcium flux; B-score at 10 µM; BAM8-22 antagonism; active compounds read low; Mas-related G-protein coupled receptor member X1 (Homo sapiens), Q96LB2; 310,000 tested, 1.3% active;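 active means calcium-response B-score plate-corrected more than 3 library SD below zero, starting fluorescence within 5 deviations, no agonist response on first addition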;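 further: peak minus trough fluorescence over baseline after final BAM8-22 challenge near maximal dose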
# RGS4 pot = RGS4 potentiators or activators, primary screen, cell-based, HEK293 M3R inducible RGS4, calcium flux. carbachol calcium flux Fluo4; active compounds read low. B-score at 10 µM. 310,000 tested, 0.92% active;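 active means B-score of the integrated calcium signal more than 4 SD below the library mean, with starting fluorescence not abnormally high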;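 further: negative B-score means reduced calcium response which marks RGS4 activation or potentiation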
#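 Detection: kinetic calcium fluorescence imaging with Fluo4-AM dye, 2 µM / Material: HEK293 cells with stable M3R and inducible RGS4 / Schedule: recording 10 s baseline at 1 Hz, 100 s post-agonist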
# RGS4 inh = RGS4 inhibitors, primary screen, cell-based, HEK293 M3R inducible RGS4, calcium flux; AID 463165, 2010; B-score at 10 µM; Regulator of G-protein signaling 4 (Homo sapiens), P49798; Fluo-4 calcium flux; active compounds read high; triggered by carbachol at its EC20; 310,000 tested, 0.45% active;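 active means B-score, a plate-corrected calcium signal, over three deviations above library mean, with baseline fluorescence within five deviations of library mean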;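 further: RGS4 expression induced by doxycycline in cells with stable M3 receptor; B-score is computed from the integrated fluorescence ratio over baseline after carbachol; higher B-score means a larger calcium signal and so more RGS4 inhibition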
# Target sequence (P49798 whole entry, looked up): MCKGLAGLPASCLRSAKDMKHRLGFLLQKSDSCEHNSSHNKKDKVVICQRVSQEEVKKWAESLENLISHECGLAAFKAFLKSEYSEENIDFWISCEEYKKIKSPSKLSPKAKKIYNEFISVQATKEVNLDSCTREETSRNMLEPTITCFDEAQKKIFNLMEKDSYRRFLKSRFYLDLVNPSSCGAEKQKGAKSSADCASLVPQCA
# MrgX1 PAM = positive allosteric modulators of MrgX1, primary screen, HEK293 cells, Fluo-4 calcium flux; AID 588675, 2011; 310,000 tested, 0.63% active; FDSS; active compounds read high; B-score at 10 µM; Mas-related G-protein coupled receptor member X1 (Homo sapiens), Q96LB2;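 active means plate-corrected calcium response at least 3 library SD above typical, normal starting fluorescence, not activating the receptor alone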;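 further: compound read alongside a low EC10 to EC30 dose of BAM8-22 agonist; peak minus trough fluorescence over baseline measured at the second addition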
# * hit, by the source's call; i = inactive; nt = no result given.
SMILES,MrgX1 agonist,MrgX1 antagonist,RGS4 pot,RGS4 inh,MrgX1 PAM
CC[C@@](C)(NS(=O)(=O)OCC(Cl)(Cl)Cl)c1ccccc1,i,i,i,i,i
CC(C)(C)N1C(=O)c2ccc(C(=O)Nc3ccc(O)cc3)cc2C1=O,i,i,i,i,i
CCOC(=O)c1c(C)[nH]c(C(=O)N2CCCC(C(=O)c3ccccc3OC)C2)c1C (centres undefined),i,i,i,i,27*
COC(=O)c1sc(-c2ccc(Cl)cc2)cc1NC(=O)c1ccccc1C(=O)O,i,i,i,i,i
COc1ccc(Cn2ccnc2SCC(=O)Nc2ccccc2OC)cc1,i,i,i,i,i
CCOc1ccc(C2C=C(c3ccc(C)cc3)Nc3ncnn32)cc1 (centres undefined),30*,i,i,i,i
CCN(C(=O)COC(=O)c1c2c(nc3ccccc13)/C(=C/c1ccccc1)CC(C)C2)C1CCS(=O)(=O)C1 (centres undefined),i,i,i,i,i
CCOc1ccc(-c2[nH]ncc2-c2csc(C)n2)c(O)c1,i,i,i,i,i
Cc1c(Cl)c([N+](=O)[O-])nn1CCCC(=O)N1CCN(c2ccccc2)CC1,i,-5.3*,i,i,i
CN1CCc2c(sc(NC(=O)c3ccc(S(=O)(=O)N4CCCCCC4)cc3)c2C(N)=O)C1,32*,i,i,i,i
COC(=O)c1cc2c(=O)c3ccccc3oc2nc1/C=C/N(C)C,68*,i,i,i,i
CCCCNC(=O)Cn1nc([N+](=O)[O-])c([N+](=O)[O-])c1C,i,-5.4*,i,i,i
COC(=O)c1ccc(NC(=O)Nc2ccc([N+](=O)[O-])cc2)cc1,i,-7.6*,i,i,i
CCCCNc1c(-c2ccc(OC)c(SC3CCCCC3)c2)nc2cnccn12,i,i,-10*,i,i
COc1cccc(CNc2cccc3cccnc23)c1O,i,i,i,i,15*
COc1ccc(OCC(O)Cn2cnc(-c3ccc(Br)cc3)c2)cc1 (centres undefined),i,i,i,i,i
COc1ccccc1OCc1ccc(C(=O)N(C)c2ccccc2)o1,i,i,i,i,i
COc1ccc(CCNC(=O)Cn2c(=O)n(CCCC(=O)NCc3ccco3)c(=O)c3sccc32)cc1OC,i,i,i,i,6.4*
CCOC(=O)c1c(NC(=O)CSc2c[nH]c3ccccc23)sc2c1CCC2,i,i,-7.1*,i,i
CSC1=N/C(=C\c2ccc(C)cc2)C(=O)S1,i,i,i,i,16*
O=C(CCc1nc(-c2ccccc2)c(-c2ccccc2)o1)OCc1ccc(Cl)cc1,i,i,i,i,i
COc1ccc(C(=O)CSC#N)cc1OC,35*,i,i,i,i
O=[N+]([O-])c1ccc2nc(NS(=O)(=O)c3ccccc3[N+](=O)[O-])sc2c1,i,i,i,i,10*
CCCCNC(=O)CCCCCn1c(=O)[nH]c2cc(C(=O)OC)ccc2c1=O,i,i,i,i,14*
O=C(/C=C/c1ccc(F)cc1)NCC1(c2ccccc2)CCOCC1,i,i,i,i,i
SMILES,MrgX1 agonist,MrgX1 antagonist,RGS4 pot,RGS4 inh,MrgX1 PAM
CO/N=C/C(=N\Nc1cc(OC)cc(OC)c1)C(=O)c1ccccc1,i,-5.4*,i,i,i
CCN(NC(=O)C(O)(c1ccc(F)cc1)c1ccc(F)cc1)C(=O)c1ccccc1,i,-5.8*,i,i,i
O=C(N/N=C/c1ccc[nH]1)c1ccc(COc2cccc3cccnc23)cc1,i,-7.2*,i,i,7.8*
CCOc1ccccc1Nc1nnc(SCc2nnc(-c3cc(OC)c(OC)c(OC)c3)o2)s1,i,-6.2*,i,i,i
CC(C)c1ccc(CCNC(=O)CSC(=S)N2CCCC2)cc1,i,i,i,i,i
CSc1nc2ccc(NC(=O)c3cc4ccccc4o3)cc2s1,i,i,i,i,i
COc1ccc(N(CC(=O)Nc2cc(C)ccc2C)S(=O)(=O)c2c(C)[nH]c(=O)[nH]c2=O)cc1,i,i,i,i,i
O=[N+]([O-])c1cc(C=Nc2cccc3c(O)cccc23)ccc1Cl,i,i,i,i,i
CCc1c(C)nc2cc(-c3ccc(Cl)cc3)[nH]n2c1=O,i,i,i,i,i
CC(=O)Nc1ccc(-c2csc(Nc3ccc(Cl)cn3)n2)cc1,i,i,i,i,7.2*
C=CCN1C(=O)S/C(=C/c2ccc(Sc3nc4ccccc4[nH]3)o2)C1=O,i,-6.8*,i,i,i
COC(=O)CCSCC(=O)Nc1ccc(C)c(S(=O)(=O)N2CCCCC2)c1,i,i,i,i,i
O=C1OCC2=C1C(c1ccc(F)cc1)CC(=O)N2c1ccc(F)cc1 (centres undefined),i,i,i,i,i
Cc1ccccc1C(=O)NNC(=O)C1CCN(c2ncccn2)CC1,i,i,i,i,i
